Reference: ChEMBL document CHEMBL4390639, “Design, Synthesis, and Biological Evaluation of Novel Allosteric Protein Disulfide Isomerase Inhibitors” (J Med Chem, 2019)
Active and inactive are the calls of the source. No cut-off for these calls is given here.

What was measured:
U-87 MG [1] = test: Inhibition of colony formation in human U87MG cells […] by crystal violet staining based assay; assay type: functional, cell-based; details: U-87MG ATCC
Method in brief: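 Clonogenicity: U87MG cells seeded at 200 cells/well, left overnight, treated 24 h, then medium replaced and cells grown ten days. Stained 30 min with crystal violet, washed, imaged; normalized well intensity from three independent experiments.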

[2] = system: Protein disulfide-isomerase (Homo sapiens), P07237 [H256A]; test: Inhibition of recombinant human N-terminal His-tagged PDI H256A mutant expressed in Escherichia coli BL21 (DE3) pLysS at 10 uM assessed as reduction in enzyme-mediated bovine insulin aggregation
Protein disulfide-isomerase (Homo sapiens), P07237 [H256A], sequence (P07237 whole entry H256A): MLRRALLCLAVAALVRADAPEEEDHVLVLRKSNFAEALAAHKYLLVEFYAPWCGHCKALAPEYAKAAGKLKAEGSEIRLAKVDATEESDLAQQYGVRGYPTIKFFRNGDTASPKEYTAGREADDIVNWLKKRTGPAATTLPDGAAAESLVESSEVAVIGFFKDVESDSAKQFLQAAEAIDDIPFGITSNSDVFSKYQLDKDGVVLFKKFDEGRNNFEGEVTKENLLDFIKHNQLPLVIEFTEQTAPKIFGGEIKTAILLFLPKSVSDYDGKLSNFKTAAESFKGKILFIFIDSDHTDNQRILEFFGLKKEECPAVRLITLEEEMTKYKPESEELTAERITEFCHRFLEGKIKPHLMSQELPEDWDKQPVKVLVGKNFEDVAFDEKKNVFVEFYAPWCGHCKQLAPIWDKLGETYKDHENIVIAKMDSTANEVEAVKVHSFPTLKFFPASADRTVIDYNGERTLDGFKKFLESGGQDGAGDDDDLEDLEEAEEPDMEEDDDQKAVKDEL
Method in brief: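 Insulin reductase assay against H256A PDI: 0.4 μM enzyme preincubated with compounds at 10 μM for 1 h at 37 °C in 100 mM sodium phosphate, 2 mM EDTA, 8 μM DTT, pH 7.0. Then 500 μM DTT and 130 μM bovine insulin added; aggregation read at 620 nm at room temperature. Activity % from OD change at 0 and 80 min, relative to PDI and DTT-only controls; three experiments.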

[3] = biological target: T1, Protein disulfide-isomerase (Homo sapiens, UniProt P07237); test: Inhibition of recombinant human N-terminal His-tagged PDI expressed in Escherichia coli BL21 (DE3) pLysS assessed as reduction in enzyme-mediated bovine insulin aggregation at 40 uM measured after 1 hr in presence of 5 mM NAC
T1 sequence (P07237 18-508 limits assumed): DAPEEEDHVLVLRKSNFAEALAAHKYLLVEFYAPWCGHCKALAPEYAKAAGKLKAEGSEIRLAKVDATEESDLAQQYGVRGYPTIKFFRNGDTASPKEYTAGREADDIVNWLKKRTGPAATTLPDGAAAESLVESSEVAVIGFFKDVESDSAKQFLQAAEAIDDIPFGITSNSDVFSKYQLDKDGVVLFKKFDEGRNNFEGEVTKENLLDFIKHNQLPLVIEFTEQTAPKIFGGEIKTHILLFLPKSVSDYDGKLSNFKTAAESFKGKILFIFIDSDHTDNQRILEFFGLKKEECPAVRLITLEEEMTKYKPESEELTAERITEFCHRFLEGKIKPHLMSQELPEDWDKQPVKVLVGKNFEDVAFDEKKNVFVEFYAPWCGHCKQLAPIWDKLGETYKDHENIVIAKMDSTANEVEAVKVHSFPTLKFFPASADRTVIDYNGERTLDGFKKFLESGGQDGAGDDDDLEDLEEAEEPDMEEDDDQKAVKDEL
Method in brief: (§1)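 Compounds pretreated with NAC for 30 min at 37 °C, then added to the insulin reductase assay at final 40 μM compound with 0, 1, 2 or 5 mM NAC. The assay uses 0.4 μM PDI preincubated 1 h at 37 °C, then DTT and bovine insulin, read at 620 nm, with % activity at 80 min.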

[4] = system: Protein disulfide-isomerase (Homo sapiens), P07237 [C53S,C397S]; test: Binding affinity to recombinant human N-terminal His-tagged PDI C53S/C397S double mutant expressed in Escherichia coli BL21 (DE3) pLysS assessed as change in melting temperature at 100 uM by ROX dye based thermal shift assay
Protein disulfide-isomerase (Homo sapiens), P07237 [C53S,C397S], sequence (P07237 whole entry C53S/C397S): as the sequence (P07237 whole entry H256A) above, with C53S, A256H, C397S counted along it
Method in brief: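 Purified wild-type, C53S/C397S or H256A PDI at 0.5 mg/mL in 50 mM Tris, pH 7.0, with or without 100 μM compound, was mixed with ROX dye in a 20 µL well. DMSO (5% in buffer) was the control. Samples were heated 25–99 °C at 1 °C/min, and the Boltzmann melting temperature shift versus DMSO was reported. Mean ± SD of three experiments.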

D54 cell line = test: Inhibition of colony formation in 1 to 6 Gy-irradiated human D54 cells at 1 uM measured after 10 to 12 days by crystal violet staining based assay; assay type: functional, cell-based
Method in brief: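 D54 cells irradiated at 0, 1, 2, 4 or 6 Gy and plated immediately at 200–1000 cells/well according to dose. Treated with DMSO, 0.05 μM PACMA31 or 1 μM compounds, grown 10–12 days, then colonies stained with 0.1% crystal violet.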

U-87 MG [5] = test: Cytotoxicity against human U87MG cells assessed as inhibition of cell proliferation at <IC50 measured after 72 hrs by MTT assay relative to control; assay type: functional, U-87MG ATCC
U-87 MG [6] = test: Down regulation of cleaved MMP2 expression in human U87MG cells at 10 uM measured after 24 hrs by Western blot analysis; assay type: functional, cell-based; details: U-87MG ATCC
[7] = biological target: 72 kDa type IV collagenase (Homo sapiens) (UniProt P08253); test: Inhibition of MMP2 activity in human U87MG cells at 10 uM […] by gelatin zymographic method; assay type: cell-based
72 kDa type IV collagenase (Homo sapiens), sequence (P08253 110-660 limits assumed): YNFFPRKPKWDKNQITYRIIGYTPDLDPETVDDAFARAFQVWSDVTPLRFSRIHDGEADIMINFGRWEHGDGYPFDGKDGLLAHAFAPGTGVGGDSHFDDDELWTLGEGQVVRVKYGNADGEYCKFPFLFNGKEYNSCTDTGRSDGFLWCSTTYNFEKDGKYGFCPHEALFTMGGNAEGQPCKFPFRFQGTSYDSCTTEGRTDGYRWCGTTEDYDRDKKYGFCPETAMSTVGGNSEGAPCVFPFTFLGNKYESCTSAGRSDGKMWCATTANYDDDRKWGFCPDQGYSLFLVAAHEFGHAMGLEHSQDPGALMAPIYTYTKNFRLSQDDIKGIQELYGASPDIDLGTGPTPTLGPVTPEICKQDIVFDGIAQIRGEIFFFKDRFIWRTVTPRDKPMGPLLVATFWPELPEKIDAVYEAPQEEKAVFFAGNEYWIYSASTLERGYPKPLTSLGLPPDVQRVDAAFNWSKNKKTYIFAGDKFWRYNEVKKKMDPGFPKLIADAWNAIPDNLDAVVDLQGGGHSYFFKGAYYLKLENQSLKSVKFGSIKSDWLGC

[8] = biological target: T1, Protein disulfide-isomerase; test: Inhibition of recombinant human N-terminal His-tagged PDI expressed in Escherichia coli BL21 (DE3) pLysS assessed as reduction in enzyme-mediated bovine insulin aggregation at 40 uM measured after 1 hr in presence of 1 to 2 mM NAC; method in brief: as §1
U-87 MG [9] = test: Up regulation of PSAT1 gene expression in human U87MG cells at 10 uM incubated for 4 hrs followed by bromouridine addition during last 30 mins of incubation by TRIzol-reagent based Bru-Seq analysis relative to control; assay type: functional, U-87MG ATCC
Method in brief: (§2)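 U87MG cells exposed to compound or DMSO vehicle for 4 h, with 2 mM bromouridine added for the final 30 min. Total RNA isolated with TRIzol; Bru-labelled nascent RNA captured on anti-BrdU antibody-conjugated magnetic beads and sequenced. Transcript abundance expressed as RPKM relative to DMSO. Experiment performed once.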

U-87 MG [10] = test: Down regulation of FKBP7 gene expression in human U87MG cells at 10 uM incubated for 4 hrs followed by bromouridine addition during last 30 mins of incubation by TRIzol-reagent based Bru-Seq analysis relative to control; assay type: functional, U-87MG ATCC
U-87 MG [11] = test: Cytotoxicity against human U87MG cells assessed as inhibition of cell proliferation at <IC50 treated for 24 hrs, measured after 10 days by colony formation assay relative to control
U-87 MG [12] = test: Down regulation of ANKRD36 gene expression in human U87MG cells at 10 uM incubated for 4 hrs followed by bromouridine addition during last 30 mins of incubation by TRIzol-reagent based Bru-Seq analysis relative to control; assay type: functional, U-87MG ATCC
U-87 MG [13] = test: Up regulation of NUPR1 gene expression in human U87MG cells at 10 uM incubated for 4 hrs followed by bromouridine addition during last 30 mins of incubation by TRIzol-reagent based Bru-Seq analysis relative to control; assay type: functional, U-87MG ATCC; method in brief: as §2
U-87 MG [14] = test: Down regulation of GGT4P gene expression in human U87MG cells at 16 uM incubated for 4 hrs followed by bromouridine addition during last 30 mins of incubation by TRIzol-reagent based Bru-Seq analysis relative to control; assay type: functional, U-87MG ATCC
U-87 MG [15] = test: Up regulation of AKR1C1 gene expression in human U87MG cells at 16 uM incubated for 4 hrs followed by bromouridine addition during last 30 mins of incubation by TRIzol-reagent based Bru-Seq analysis relative to control; assay type: functional, U-87MG ATCC; method in brief: as §2
U-87 MG [16] = test: Up regulation of GCLC gene expression in human U87MG cells at 16 uM incubated for 4 hrs followed by bromouridine addition during last 30 mins of incubation by TRIzol-reagent based Bru-Seq analysis relative to control; assay type: functional, U-87MG ATCC; method in brief: as §2
U-87 MG [17] = test: Down regulation of IL1B gene expression in human U87MG cells at 16 uM incubated for 4 hrs followed by bromouridine addition during last 30 mins of incubation by TRIzol-reagent based Bru-Seq analysis relative to control; assay type: functional, U-87MG ATCC; method in brief: as §2
U-87 MG [18] = test: Down regulation of CD83 gene expression in human U87MG cells at 16 uM incubated for 4 hrs followed by bromouridine addition during last 30 mins of incubation by TRIzol-reagent based Bru-Seq analysis relative to control; assay type: functional, U-87MG ATCC
U-87 MG [19] = test: Down regulation of E2F1 gene expression in human U87MG cells at 16 uM incubated for 4 hrs followed by bromouridine addition during last 30 mins of incubation by TRIzol-reagent based Bru-Seq analysis; assay type: functional, cell-based; details: U-87MG ATCC
U-87 MG [20] = test: Up regulation of CYYR1-AS1 gene expression in human U87MG cells at 16 uM incubated for 4 hrs followed by bromouridine addition during last 30 mins of incubation by TRIzol-reagent based Bru-Seq analysis relative to control; assay type: functional, U-87MG ATCC; method in brief: as §2
U-87 MG [21] = test: Up regulation of PIR gene expression in human U87MG cells at 16 uM incubated for 4 hrs followed by bromouridine addition during last 30 mins of incubation by TRIzol-reagent based Bru-Seq analysis relative to control; assay type: functional, U-87MG ATCC; method in brief: as §2

Row | Compound | inhibition (U-87 MG [1]) | inhibition [2] | inhibition [3] | Activity [4] | inhibition (D54 cell line) | inhibition (INH) (U-87 MG [5]) [%] | inhibition [8] | other results
1 | N#Cc1cccc(/C=C/C(=O)c2ccc(O)cc2)c1 | Dose-dependent effect | inactive | Active | Active | Active | – | – | –
2 | O=C(/C=C/c1ccc(-c2cccnc2)cc1)c1cccc(O)c1 | Dose-dependent effect | inactive | Active | Active | Active | >50 | – | Activity (U-87 MG [6]): Active; inhibition [7]: Active
3 | CCCCCN(CCCCC)S(=O)(=O)c1ccc(C(=O)/C=C/c2cccc(O)c2)cc1 | Dose-dependent effect | Active | inactive | Active | – | – | Active | –
4 | CCCCCN(CCCCC)S(=O)(=O)c1ccc(C(=O)/C=C/c2cccc(C#N)c2)cc1 | Dose-dependent effect | inactive | – | – | – | – | – | fold change (FC) (U-87 MG [9]): 11.7; fold change (FC) (U-87 MG [10]): 2.4; inhibition (INH) (U-87 MG [11]): >50%; fold change (FC) (U-87 MG [12]): 2.4; fold change (FC) (U-87 MG [13]): 11.8
5 | COC(=O)c1cccc(/C=C/C(=O)c2cccc(O)c2)c1 | Dose-dependent effect | inactive | inactive | Active | – | >50 | Active | fold change (FC) (U-87 MG [14]): 3.3; fold change (FC) (U-87 MG [15]): 8.1; fold change (FC) (U-87 MG [16]): 1.9; fold change (FC) (U-87 MG [17]): 5.5; fold change (FC) (U-87 MG [18]): 2.7; Activity (U-87 MG [19]): Active; fold change (FC) (U-87 MG [20]): 4.3; fold change (FC) (U-87 MG [21]): 4.3
